# CTSL1 counter: counter-screen for PFM18AAP inhibitors: inhibitors of F. hepatica cathepsin L1 | recombinant F. hepatica cathepsin L1, Z-Leu-Arg-MCA fluorescence | inhibition, % at 5.96 µM | 300,000 tested, 0.49% active | AID 1906;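 active = inhibition above the mean of all tested compounds plus 3 SD, set per screening campaign, cut at about 17% in these data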;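 also: 0% = plate median of test compound wells and 100% = 1 µM Z-Phe-Ala-diazomethylketone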
# ATG4B inh: blocks human ATG4B protease cleavage of LC3 substrate; ATG4B cleavage of LC3-PLA2, NBD-HPC fluorescence, 1 h; Q9Y4P1; AID 504462; inhibition, % at 8.33 µM; 340,000 tested, 0.51% active; in the data active = inhibition above about 40%
# Diaph act CS: counter-screen for diaphorase-based assays: diaphorase activators and chemical reducers; Diaphorase/resazurin coupled assay, resorufin fluorescence, 16 min; active compounds read high; 1 = vehicle wells, 0 = NADH-free wells; activation factor at 20 µM; 190,000 tested, 0.005% active;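 active = diaphorase activity raised at least twofold by the compound at 20 µM; inactive = activation factor below 2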
#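 Test system: Clostridium kluyveri diaphorase, purified enzyme. Buffer or medium: 50 mM HEPES pH 7.4 buffer plus MgCl2 and Tween 20. Also added: 0.114 mM NADH and 0.1 mM resazurin, final amounts. Dosing: compound 20 µM once, DMSO 1%. Schedule: 16 min enzyme reaction, ambient temperature. Detection: fluorescence of resorufin, 544 nm excitation, 590 nm emission.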
# Diaph inh CS: diaphorase inhibition or chemical oxidation counter-screen | AID 1217 | diaphorase resazurin-to-resorufin fluorescence, NADH, 16 min; bacterial (C. kluyveri) enzyme, not human | inhibition, % at 20 µM | 190,000 tested, 0.69% active;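 active = primary screen inhibition at 20 µM above a set limit, cut at about 50% in these data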;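 also: plate controls were DMSO with full reaction for no effect and wells lacking NADH for full effect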
#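 controls = No-NADH positive control and DMSO neutral control | system = Clostridium kluyveri diaphorase enzyme | timing = reaction incubation of 16 min at room temperature | signal = resorufin fluorescence 544/590 nm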
# HKDC1 inh: inhibitors of human hexokinase HKDC1; recombinant HKDC1, G6PDH/diaphorase resazurin coupled fluorescence; inhibition, % at 20 µM; 340,000 tested, 0.16% active;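 active = inhibition above about 35% when tested at 20 µM, limit read from the data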;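 also: plate controls were DMSO wells with enzyme for no effect and DMSO wells lacking enzyme for full effect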
#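 Incubation: 90 min at room temperature in dark / Material: recombinant HKDC1 (HK5) hexokinase enzyme, produced in-house / Quantity: enzyme 5 µg/mL final / Compound: one dose of 20 µM, 1% DMSO / Reagent: glucose and ATP substrates / Buffer or medium: Tris pH 8.0 buffer with MgCl2, Tween-20, BSA, BME / Technique: resorufin fluorescence at 613 nm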
# HKDC1 act conf2: confirmation of human HKDC1 activators; shares compounds with HKDC1 inh; recombinant HKDC1, G6PDH/diaphorase resazurin fluorescence; active compounds read low; inhibition, % at 20 µM; 740 tested, 14% active; AID 504708;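 active = inhibition at or below a set negative limit, negative inhibition meaning the enzyme was activated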
# * = called active by the depositor; . = no result shown. An excerpt weighted towards active compounds, which were near 1.4% of everything screened.
SMILES,CTSL1 counter,ATG4B inh,Diaph act CS,Diaph inh CS,HKDC1 inh,HKDC1 act conf2
Oc1c(Br)cc(Br)cc1/C=N/c1nc2c(s1)CCCC2,-7,10,.,.,37*,-2
CN(C)CC1CCC/C(=C\c2ccc(OC(=O)c3ccc(Cl)cc3)cc2)C1=O (stereo not given),.,1,.,.,37*,-7
O=C(C[C@@H]1C/C=C/CCCC(=O)O[C@H](c2ccccc2)CNC1=O)N[C@H](CO)Cc1ccccc1,.,-12,.,.,2,.
CCOc1cc(/C=C2\N=C(SC)SC2=O)cc([N+](=O)[O-])c1OC(C)=O,6,31,0.2,81*,13,.
CCCn1cnc2c(SCc3ccccc3Cl)nc(N)nc21,.,9,.,.,-1,.
Cc1[nH]n(-c2ccccc2)c(=O)c1/C=N/Nc1nncc(-c2ccccc2)n1,6,-30,0.9,6,-47,-61*
Cc1nc2c(c(=O)c3ccccc3n2C)c(=O)n1-c1ccc(F)cc1,-2,-8,.,.,51*,53
Cc1nc2c(O)c3c(c(O)c2nc1C)C1C=CC3CC1,.,-2,.,.,82*,90
O=C1NN(c2ccccc2)C(=O)/C1=C/c1ccc(-c2ccc(C(=O)O)cc2)o1,7,10,.,.,4,.
O=C1C(Cl)=C(N2CCCCCC2)C(=O)N1c1ccc(Br)cc1,7,2,.,.,-2,.
CCC(=O)NC(c1cccs1)c1ccc2cccnc2c1O (stereo not given),6,-2,0.4,58*,-25,.
O=C1C=CC(=O)c2c(O)c(N3CCN(CCOCCO)CC3)c(Br)c(O)c21,.,18,.,.,46*,11
CCCCc1cc(=O)oc2cc(C)cc(OC(C)C(=O)NCc3cccnc3)c12 (stereo not given),4,0,.,.,-1,.
CC(=O)c1ccc2c(c1)C1C=CCC1C(C(=O)O)N2 (stereo not given),.,27,0.2,77*,34,36
Cc1ccnc(NS(=O)(=O)c2ccc(NC(=O)CC(C)c3ccccc3)cc2)n1 (stereo not given),-1,1,.,.,2,.
O=C(O)C1Nc2c(O)cc(Cl)c([N+](=O)[O-])c2C2C=CCC12 (stereo not given),2,16,0.3,71*,32,31
Cc1cc(C)n2c(=O)[nH]nc2c1,.,1,.,.,3,.
NS(=O)(=O)c1ccc(NC(=O)/C(=C/c2ccncc2)NC(=O)c2ccccc2)cc1,-3,4,.,.,2,.
CC12CCC(=O)N1C(C(=O)Nc1nc(-c3cc(F)ccc3F)cs1)CS2 (stereo not given),1,0,.,.,-1,.
CCOC(=O)Cn1cc(/C=N/N2C(=O)C3C4C=CC(C4)C3C2=O)c2ccccc21 (stereo not given),1,-8,1.1,-10,-5,.
CCOC(=O)c1c(C)oc2c1cc(O)c1ccccc12,0,-7,0.9,15,6,.
Cc1onc(-c2ccccc2)c1C(=O)NNC(=O)c1ccccc1,.,3,.,.,3,.
Cc1onc(-c2ccccc2)c1C(=O)NNC(=S)NC(=O)c1ccc(Br)cc1,0,-1,0.6,40,-51,-57*
O=C(CNC(=O)/C=C/c1ccco1)N=Nc1c(O)[nH]c2ccccc12,7,5,.,.,51*,39
CCOC(=O)c1cc2c(=Cc3ccc(N(C)C)cc3)c3ccccc3n2[n+]1C,.,22,.,.,37*,-8
CNC(=O)CSc1nc2ccccc2c(=O)n1C1CCCCC1,-10,13,.,.,-6,.
CCOC(=O)c1sc(NC(=O)CSc2nnc(Cc3ccccc3)o2)c(C#N)c1C,3,10,0.9,9,-40,-30
CC(NC(=O)COC(=O)c1cccc(S(=O)(=O)N2CCCC2)c1)c1ccccc1 (stereo not given),.,-4,.,.,-2,.
COc1ccc(-c2nc3c(c(=O)n(C)c(=O)n3C)n2CC2CC(c3ccccc3)=NO2)cc1OC (stereo not given),-3,-10,.,.,-48,-33*

# Screens (PubChem BioAssay)
